Measured values from ChEMBL document CHEMBL4428062, “Human Toll-like Receptor (TLR) 8-Specific Agonistic Activity in Substituted Pyrimidine-2,4-diamines” (J Med Chem, 2016).
Calls of active or inactive are those of the source. The rule behind the calls is not given here.

Experiments:
[1] = biological target: T1, Toll-like receptor 9 (Homo sapiens) (UniProt Q9NR96); assay: Agonist activity at human TLR9 expressed in HEK293 cells assessed as induction of NF-kappaB activity by secreted alkaline phosphatase reporter gene assay; format: cell-based
T1 sequence (whole entry): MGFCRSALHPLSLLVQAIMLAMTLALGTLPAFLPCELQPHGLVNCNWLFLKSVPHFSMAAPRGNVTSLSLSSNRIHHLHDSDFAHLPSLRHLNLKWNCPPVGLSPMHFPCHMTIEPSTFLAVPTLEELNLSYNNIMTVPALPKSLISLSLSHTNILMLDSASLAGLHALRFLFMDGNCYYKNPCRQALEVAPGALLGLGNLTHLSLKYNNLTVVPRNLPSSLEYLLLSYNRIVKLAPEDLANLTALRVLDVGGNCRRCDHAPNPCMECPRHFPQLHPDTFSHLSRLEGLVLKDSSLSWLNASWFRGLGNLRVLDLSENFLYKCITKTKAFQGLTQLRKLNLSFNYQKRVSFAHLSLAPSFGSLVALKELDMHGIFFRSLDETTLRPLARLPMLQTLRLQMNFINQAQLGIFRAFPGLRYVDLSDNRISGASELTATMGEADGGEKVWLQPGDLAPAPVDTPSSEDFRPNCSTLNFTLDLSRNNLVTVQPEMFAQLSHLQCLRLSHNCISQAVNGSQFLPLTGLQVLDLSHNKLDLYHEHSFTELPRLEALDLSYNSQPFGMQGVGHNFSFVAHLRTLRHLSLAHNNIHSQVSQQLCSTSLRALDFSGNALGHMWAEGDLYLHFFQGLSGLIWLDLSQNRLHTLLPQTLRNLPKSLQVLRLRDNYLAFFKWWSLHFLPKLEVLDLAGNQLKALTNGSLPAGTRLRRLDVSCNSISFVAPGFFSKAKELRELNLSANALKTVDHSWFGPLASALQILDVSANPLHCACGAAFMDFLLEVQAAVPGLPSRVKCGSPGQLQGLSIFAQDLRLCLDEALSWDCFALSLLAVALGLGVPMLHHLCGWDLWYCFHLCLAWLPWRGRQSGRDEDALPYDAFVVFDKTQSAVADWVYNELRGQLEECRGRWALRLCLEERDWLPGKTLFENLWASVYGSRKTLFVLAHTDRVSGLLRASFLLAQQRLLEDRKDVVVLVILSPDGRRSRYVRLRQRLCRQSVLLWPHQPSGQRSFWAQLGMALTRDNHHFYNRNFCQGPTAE
Procedure, shortened: (§1)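 HEK293 reporter lines stably co-transfected with the respective human TLR and an NF-κB/AP-1-driven secreted alkaline phosphatase gene, kept in selection medium. About 10^5 cells/ml were incubated with graded concentrations of stimuli. Supernatant sAP was read spectrophotometrically at 620 nm using a chromogenic substrate in detection medium. EC50 was taken as the arithmetic mean of quadruplicate samples.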

[2] = biological target: T2, Toll-like receptor 8 (Homo sapiens) (UniProt Q9NR97); assay: Agonist activity at TLR8 in human PBMC assessed as induction of IL-1beta levels after 16 hrs by immunoassay
T2 sequence (whole entry): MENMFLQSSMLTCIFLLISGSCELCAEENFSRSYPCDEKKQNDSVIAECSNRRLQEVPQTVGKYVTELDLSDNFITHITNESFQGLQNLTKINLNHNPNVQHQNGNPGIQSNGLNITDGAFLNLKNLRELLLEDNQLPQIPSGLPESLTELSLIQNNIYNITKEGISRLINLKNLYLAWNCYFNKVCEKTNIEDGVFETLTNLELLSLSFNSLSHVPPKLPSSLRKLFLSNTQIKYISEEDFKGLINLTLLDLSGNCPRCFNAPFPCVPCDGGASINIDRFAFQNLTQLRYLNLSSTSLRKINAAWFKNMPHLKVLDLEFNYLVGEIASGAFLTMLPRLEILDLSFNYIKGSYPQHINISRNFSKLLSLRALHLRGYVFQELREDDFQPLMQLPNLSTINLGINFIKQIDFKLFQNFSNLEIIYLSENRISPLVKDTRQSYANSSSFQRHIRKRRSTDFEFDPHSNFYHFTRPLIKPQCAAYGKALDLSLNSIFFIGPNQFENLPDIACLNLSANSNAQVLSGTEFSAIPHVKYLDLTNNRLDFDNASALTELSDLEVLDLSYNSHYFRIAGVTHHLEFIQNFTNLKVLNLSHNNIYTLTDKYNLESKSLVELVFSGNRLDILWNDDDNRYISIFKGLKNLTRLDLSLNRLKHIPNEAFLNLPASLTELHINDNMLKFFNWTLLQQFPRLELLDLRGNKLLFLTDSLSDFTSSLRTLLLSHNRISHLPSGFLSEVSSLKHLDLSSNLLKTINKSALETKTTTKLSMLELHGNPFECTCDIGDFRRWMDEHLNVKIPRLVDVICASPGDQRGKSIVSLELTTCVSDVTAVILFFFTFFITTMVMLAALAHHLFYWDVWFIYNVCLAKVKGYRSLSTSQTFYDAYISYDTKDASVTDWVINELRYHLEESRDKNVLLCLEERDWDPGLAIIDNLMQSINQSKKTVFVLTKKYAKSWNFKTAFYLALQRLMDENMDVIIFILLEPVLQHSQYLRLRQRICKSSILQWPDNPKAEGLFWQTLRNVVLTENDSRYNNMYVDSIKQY
Procedure, shortened: (§2)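 Freshly isolated human PBMC from venipuncture blood (informed consent), 10^5 cells/well, stimulated 16 h with graded concentrations of compound. Supernatants collected by centrifugation and cytokines quantified in duplicate with a multiplexed cytokine/chemokine magnetic bead array.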

[3] = biological target: Toll-like receptor 4 (Homo sapiens) (UniProt O00206); assay: Agonist activity at human TLR4 expressed in HEK293 cells assessed as induction of NF-kappaB activity by secreted alkaline phosphatase reporter gene assay; format: cell-based; procedure, shortened: as §1
Sequence of Toll-like receptor 4 (Homo sapiens) (O00206 whole entry): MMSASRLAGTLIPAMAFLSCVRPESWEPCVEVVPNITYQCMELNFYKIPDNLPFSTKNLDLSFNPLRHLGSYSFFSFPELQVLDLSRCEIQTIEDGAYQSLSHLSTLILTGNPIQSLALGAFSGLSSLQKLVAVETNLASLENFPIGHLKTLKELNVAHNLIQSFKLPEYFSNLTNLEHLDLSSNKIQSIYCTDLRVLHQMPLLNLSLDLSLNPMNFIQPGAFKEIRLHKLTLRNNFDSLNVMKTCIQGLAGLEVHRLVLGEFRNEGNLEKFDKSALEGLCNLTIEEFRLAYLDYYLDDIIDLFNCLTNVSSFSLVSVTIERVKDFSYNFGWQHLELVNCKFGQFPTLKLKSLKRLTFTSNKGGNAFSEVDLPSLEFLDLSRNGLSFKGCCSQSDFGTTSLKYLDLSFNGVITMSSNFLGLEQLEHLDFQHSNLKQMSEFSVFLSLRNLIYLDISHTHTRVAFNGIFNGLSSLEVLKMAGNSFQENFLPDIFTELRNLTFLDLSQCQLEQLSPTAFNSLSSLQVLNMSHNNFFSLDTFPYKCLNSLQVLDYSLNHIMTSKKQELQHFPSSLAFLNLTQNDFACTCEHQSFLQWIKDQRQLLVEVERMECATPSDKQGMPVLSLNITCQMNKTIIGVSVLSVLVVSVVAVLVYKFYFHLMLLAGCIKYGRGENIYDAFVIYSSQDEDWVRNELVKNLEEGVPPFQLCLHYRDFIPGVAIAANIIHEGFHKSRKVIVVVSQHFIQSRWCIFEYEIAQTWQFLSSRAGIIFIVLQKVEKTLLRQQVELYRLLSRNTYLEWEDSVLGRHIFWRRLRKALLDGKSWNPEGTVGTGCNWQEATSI

[4] = biological target: T2, Toll-like receptor 8 (Homo sapiens); assay: Agonist activity at TLR8 in human PBMC assessed as increase in TNF-alpha production after 16 hrs by immunoassay; procedure, shortened: as §2

With `CCCCNc1nc(N)nc(C)c1CCCCN` the Activity [1] was “inactive”, the Activity [2] was “inactive” and the Activity [3] was “inactive”.
In the case of `CCCCCn1c(N)nc2c(C)cccc21`, the Activity [4] is reported as “Active”, the Activity [1] is reported as “inactive” and the Activity [2] is reported as “Active”. For the same compound, the Activity [3] was “inactive”.
In the case of `CCCCNc1cc(-c2ccccc2)nc(N)n1`, the Activity [4] is reported as “inactive”, the Activity [1] is reported as “inactive” and the Activity [2] is reported as “inactive”. The Activity [3] was “inactive”.
`CCCCNc1nc(N)nc(C)c1I` was tested, and the Activity [4] was “Active”, the Activity [1] was “inactive” and the Activity [2] was “Active”. For the same compound, the Activity [3] was “inactive”.
With `CCCCNc1nc(N)nc(-c2ccccc2)c1CCCCN` the Activity [4] was “inactive”, the Activity [1] was “inactive” and the Activity [2] was “inactive”. The Activity [3] was “inactive”.
